The text below walks through data of ChEMBL document CHEMBL3351764, “Design, synthesis and biological activity of flavonoid derivatives as selective agonists for neuromedin U 2 receptor” (Bioorg Med Chem, 2014).

One assay deals with Neuromedin-U receptor 2 (Homo sapiens, UniProt Q9GZQ4). In words: Agonist activity at human NMU2R transfected in HEK293 cells after 7 hrs by luciferase reporter gene assay. It counts as cell-based. The method, boiled down:
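HEK-293 cells were stably co-transfected with a reporter gene construct and human NMU2R cDNA in pcDNA3.1(+), maintained under G418 selection at 37 °C in 5% CO2, then seeded and incubated overnight. Compounds were added at various concentrations for 7 h at 37 °C, followed by Bright-Glo luciferase read-out. Forskolin and NMU served as positive controls. EC50 was fitted by four-parameter logistic regression; means ± SEM of three independent experiments.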

Assay [1] addresses Melanocyte-stimulating hormone receptor (Homo sapiens) (UniProt Q01726). In words: Agonist activity at human MC1 receptor at 100 uM to 5 mM.
Assay [2] has as its target Melanocortin receptor 3 (Homo sapiens) (UniProt P41968). The experiment in a line: Agonist activity at human MC3 receptor at 100 uM to 5 mM.
Assay [3] concerns the target Melanocortin receptor 4 (Homo sapiens) (UniProt P32245). The experiment in a line: Agonist activity at human MC4 receptor at 100 uM to 5 mM.
The target in assay [4] is Melanocyte-stimulating hormone receptor (Mus musculus) (UniProt Q01727). In words: Agonist activity at mouse MC1 receptor at 100 uM to 5 mM.
The target in assay [5] is T1, Neuromedin-U receptor 1 (Homo sapiens) (UniProt Q9HB89).
T1 sequence (whole entry): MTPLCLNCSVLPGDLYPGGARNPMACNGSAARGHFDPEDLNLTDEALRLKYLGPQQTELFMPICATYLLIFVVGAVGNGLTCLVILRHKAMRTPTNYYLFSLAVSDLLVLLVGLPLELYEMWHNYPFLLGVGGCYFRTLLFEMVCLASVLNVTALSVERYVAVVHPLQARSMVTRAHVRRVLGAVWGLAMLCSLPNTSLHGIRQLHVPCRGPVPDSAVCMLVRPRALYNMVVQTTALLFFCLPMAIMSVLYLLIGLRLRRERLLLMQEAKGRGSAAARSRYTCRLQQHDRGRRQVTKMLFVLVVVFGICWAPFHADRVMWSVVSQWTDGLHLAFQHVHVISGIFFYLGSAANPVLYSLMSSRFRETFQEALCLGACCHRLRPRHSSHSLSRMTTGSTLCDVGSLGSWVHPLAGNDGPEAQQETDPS
In words: Agonist activity at human NMU1 receptor at 100 uM to 5 mM.

Assay [6] addresses T2, 5-hydroxytryptamine receptor 2C (Homo sapiens) (UniProt P28335).
T2 sequence (whole entry): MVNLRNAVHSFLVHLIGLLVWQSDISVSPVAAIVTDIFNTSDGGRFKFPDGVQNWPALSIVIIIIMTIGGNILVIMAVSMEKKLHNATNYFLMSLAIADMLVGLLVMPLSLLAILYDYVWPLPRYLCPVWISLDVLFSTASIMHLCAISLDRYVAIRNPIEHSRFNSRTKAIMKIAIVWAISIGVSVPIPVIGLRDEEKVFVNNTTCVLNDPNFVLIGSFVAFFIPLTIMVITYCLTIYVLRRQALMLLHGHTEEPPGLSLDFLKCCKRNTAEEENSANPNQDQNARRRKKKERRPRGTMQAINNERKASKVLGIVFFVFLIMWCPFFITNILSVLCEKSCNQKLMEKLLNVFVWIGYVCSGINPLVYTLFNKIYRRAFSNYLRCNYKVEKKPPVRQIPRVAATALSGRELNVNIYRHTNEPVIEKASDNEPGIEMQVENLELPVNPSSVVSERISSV
In words: Agonist activity at human 5HT2C receptor at 100 uM to 5 mM.

Assay [7] concerns the target Melanin-concentrating hormone receptor 1 (Homo sapiens) (UniProt Q99705). In words: Agonist activity at human MCH1 receptor at 100 uM to 5 mM.
In assay [8] the target is T3, Muscarinic acetylcholine receptor M1 (Homo sapiens) (UniProt P11229).
T3 sequence (whole entry): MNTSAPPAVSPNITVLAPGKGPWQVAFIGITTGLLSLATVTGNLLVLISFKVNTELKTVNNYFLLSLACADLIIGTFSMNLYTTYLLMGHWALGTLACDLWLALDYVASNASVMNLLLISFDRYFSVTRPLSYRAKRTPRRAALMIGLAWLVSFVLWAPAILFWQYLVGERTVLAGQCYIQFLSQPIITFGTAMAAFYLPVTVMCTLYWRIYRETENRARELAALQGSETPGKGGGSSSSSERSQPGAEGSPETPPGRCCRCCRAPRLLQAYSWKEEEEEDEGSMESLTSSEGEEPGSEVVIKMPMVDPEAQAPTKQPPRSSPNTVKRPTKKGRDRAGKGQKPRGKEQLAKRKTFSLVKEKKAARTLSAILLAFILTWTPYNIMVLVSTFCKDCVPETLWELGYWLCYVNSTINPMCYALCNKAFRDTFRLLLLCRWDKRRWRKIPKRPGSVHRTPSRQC
The experiment in a line: Agonist activity at human M1 receptor at 100 uM to 5 mM.

For assay [9], the target named is D(1B) dopamine receptor (Homo sapiens) (UniProt P21918). In words: Agonist activity at human D5 receptor at 100 uM to 5 mM.
Assay [10] concerns the target T4, Adenosine receptor A1 (Homo sapiens) (UniProt P30542).
T4 sequence (whole entry): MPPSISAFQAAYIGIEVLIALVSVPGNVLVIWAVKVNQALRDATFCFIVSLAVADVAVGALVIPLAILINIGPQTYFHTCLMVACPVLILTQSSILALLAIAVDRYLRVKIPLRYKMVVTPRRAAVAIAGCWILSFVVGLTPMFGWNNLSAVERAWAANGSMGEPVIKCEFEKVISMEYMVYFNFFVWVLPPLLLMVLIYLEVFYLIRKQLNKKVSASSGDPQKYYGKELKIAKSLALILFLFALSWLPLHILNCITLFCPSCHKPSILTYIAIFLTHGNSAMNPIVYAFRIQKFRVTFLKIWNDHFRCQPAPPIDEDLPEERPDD
In words: Agonist activity at human A1 receptor at 100 uM to 5 mM.

The target in assay [11] is Glucagon receptor (Homo sapiens) (UniProt P47871). The experiment in a line: Agonist activity at human Glu receptor at 100 uM to 5 mM.

Active and inactive are the calls of the source. The calls are words filed in the database; no cut-off is given here.

Melanin-concentrating hormone receptor 1 (Homo sapiens), sequence (Q99705 whole entry): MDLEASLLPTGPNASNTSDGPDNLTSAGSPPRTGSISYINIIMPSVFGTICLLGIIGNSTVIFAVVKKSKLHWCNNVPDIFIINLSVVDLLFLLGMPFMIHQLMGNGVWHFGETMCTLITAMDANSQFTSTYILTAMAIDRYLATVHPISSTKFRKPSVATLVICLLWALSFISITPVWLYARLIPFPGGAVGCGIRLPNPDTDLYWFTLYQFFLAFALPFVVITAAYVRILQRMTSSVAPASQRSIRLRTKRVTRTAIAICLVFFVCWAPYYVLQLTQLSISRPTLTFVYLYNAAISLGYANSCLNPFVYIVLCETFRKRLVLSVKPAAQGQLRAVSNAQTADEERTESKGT
D(1B) dopamine receptor (Homo sapiens), sequence (P21918 whole entry): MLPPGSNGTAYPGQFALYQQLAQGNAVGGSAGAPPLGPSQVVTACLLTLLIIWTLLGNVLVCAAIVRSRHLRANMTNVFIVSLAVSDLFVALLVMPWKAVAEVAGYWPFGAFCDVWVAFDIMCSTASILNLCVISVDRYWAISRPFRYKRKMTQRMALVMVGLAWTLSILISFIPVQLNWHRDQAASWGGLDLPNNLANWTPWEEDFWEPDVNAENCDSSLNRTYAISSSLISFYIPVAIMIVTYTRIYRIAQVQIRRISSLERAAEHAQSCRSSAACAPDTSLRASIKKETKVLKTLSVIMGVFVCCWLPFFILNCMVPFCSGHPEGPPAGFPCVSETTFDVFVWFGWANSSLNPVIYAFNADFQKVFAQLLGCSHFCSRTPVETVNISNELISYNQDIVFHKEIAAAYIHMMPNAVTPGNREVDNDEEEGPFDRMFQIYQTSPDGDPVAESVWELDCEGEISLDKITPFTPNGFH
Melanocyte-stimulating hormone receptor (Homo sapiens), sequence (Q01726 whole entry, looked up): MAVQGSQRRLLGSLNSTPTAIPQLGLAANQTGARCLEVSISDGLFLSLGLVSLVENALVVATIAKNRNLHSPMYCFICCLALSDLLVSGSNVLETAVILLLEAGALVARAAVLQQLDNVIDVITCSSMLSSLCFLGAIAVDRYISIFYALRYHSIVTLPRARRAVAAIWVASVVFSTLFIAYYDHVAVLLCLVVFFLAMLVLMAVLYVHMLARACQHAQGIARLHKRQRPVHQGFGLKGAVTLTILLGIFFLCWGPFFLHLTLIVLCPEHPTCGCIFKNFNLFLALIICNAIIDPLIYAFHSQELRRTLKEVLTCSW
Melanocortin receptor 4 (Homo sapiens), sequence (P32245 whole entry): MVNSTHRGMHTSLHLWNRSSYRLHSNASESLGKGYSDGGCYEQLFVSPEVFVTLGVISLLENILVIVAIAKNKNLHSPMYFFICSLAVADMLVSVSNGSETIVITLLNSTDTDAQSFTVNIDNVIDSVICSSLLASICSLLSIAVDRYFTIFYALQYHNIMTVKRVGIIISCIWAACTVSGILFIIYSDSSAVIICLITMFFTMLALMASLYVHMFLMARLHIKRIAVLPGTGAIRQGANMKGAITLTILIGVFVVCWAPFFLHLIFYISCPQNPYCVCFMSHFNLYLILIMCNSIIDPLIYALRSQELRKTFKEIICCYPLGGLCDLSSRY
Glucagon receptor (Homo sapiens), sequence (P47871 whole entry): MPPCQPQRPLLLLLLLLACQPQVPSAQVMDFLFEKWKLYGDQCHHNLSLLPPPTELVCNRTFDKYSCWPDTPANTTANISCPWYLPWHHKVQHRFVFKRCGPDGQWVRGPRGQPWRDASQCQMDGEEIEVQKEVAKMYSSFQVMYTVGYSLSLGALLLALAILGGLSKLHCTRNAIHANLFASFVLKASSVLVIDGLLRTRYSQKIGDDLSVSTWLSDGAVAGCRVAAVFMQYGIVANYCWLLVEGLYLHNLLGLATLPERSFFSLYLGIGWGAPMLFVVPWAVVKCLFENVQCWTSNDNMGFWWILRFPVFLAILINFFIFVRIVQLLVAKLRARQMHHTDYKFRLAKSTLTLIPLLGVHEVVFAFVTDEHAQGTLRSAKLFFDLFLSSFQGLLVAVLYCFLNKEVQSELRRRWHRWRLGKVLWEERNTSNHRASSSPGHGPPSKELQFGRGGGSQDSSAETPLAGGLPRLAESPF
Melanocyte-stimulating hormone receptor (Mus musculus), sequence (Q01727 whole entry, looked up): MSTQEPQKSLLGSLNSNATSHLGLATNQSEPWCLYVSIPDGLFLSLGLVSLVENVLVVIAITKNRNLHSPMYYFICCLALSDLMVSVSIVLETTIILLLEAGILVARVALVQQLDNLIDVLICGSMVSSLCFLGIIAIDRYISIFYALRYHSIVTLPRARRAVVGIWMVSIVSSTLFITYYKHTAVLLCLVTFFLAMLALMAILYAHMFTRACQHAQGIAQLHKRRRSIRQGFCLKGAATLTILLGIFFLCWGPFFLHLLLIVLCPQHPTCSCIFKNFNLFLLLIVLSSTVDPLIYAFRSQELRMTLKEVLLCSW
Neuromedin-U receptor 2, sequence (Q9GZQ4 whole entry): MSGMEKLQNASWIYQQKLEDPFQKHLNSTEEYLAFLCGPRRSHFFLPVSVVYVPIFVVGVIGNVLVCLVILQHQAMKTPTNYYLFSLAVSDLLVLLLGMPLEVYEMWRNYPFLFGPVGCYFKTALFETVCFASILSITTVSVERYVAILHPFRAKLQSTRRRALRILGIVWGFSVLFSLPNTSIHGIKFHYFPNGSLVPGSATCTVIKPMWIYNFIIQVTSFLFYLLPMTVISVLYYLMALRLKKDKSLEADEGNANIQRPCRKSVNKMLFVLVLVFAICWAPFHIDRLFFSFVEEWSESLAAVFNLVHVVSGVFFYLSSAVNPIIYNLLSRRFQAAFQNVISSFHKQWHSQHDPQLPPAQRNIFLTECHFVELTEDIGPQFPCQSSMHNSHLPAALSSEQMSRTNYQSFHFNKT
Melanocortin receptor 3 (Homo sapiens), sequence (P41968 whole entry): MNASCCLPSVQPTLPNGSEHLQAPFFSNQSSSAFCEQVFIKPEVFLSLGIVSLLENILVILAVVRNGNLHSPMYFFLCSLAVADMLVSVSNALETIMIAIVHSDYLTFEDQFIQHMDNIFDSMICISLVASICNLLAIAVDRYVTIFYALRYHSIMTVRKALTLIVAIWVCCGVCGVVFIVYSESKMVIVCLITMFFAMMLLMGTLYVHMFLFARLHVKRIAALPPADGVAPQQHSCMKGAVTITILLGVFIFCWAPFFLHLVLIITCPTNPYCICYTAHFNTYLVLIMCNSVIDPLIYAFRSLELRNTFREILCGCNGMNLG

A word on the EC50: it is the midpoint of the concentration-response curve. For the compound `Clc1ccc(C2C=Cc3ccccc3O2)c(Cl)c1` (racemic), the half-maximal effective concentration (EC50) result at Neuromedin-U receptor 2 (hek293) is “Not Active”. Besides, the outcome in assay [1], in [2], in [3], in assay [4], in assay [5] and in assay [6] was inactive. The outcome in assay [7], in assay [8], in assay [9], in assay [10] and in [11] was inactive.

For the compound `COc1cc(-c2cc(=O)c3ccccc3o2)ccc1O`, the half-maximal effective concentration (EC50) result on Neuromedin-U receptor 2 (hek293) is “Not Active”. Moreover, the outcome in [1], in [2], in assay [3], in assay [4], in [5] and in assay [6] was inactive. In addition, the outcome in assay [7], in assay [8], in assay [9], in [10] and in [11] was inactive.

On to `O=c1c(O)c(-c2cccc(Cl)c2)oc2ccccc12`, for which, at Neuromedin-U receptor 2 (hek293), the EC50 result is given as “Not Active”. The outcome in [1], in assay [2], in assay [3], in [4], in assay [5] and in assay [6] was inactive. The result in assay [7], in [8], in assay [9], in assay [10] and in assay [11] was inactive.

As for `O=c1c(O)c(-c2ccccc2F)oc2ccccc12`, at Neuromedin-U receptor 2 (read-out: EC50), the EC50 came to 37.3 µM. In addition, the outcome in assay [1], in assay [2], in assay [3], in assay [4], in assay [5] and in [6] was inactive. In addition, the result in [7], in assay [8], in assay [9], in assay [10] and in assay [11] was inactive.

For `COc1c(-c2cc(Br)ccc2F)oc2ccccc2c1=O`, the concentration giving a half-maximal response (EC50) entry on Neuromedin-U receptor 2 (hek293) is listed as “Not Active”. In addition, the result in assay [1], in [2], in [3], in assay [4], in [5] and in assay [6] was inactive. Further, the outcome in assay [7], in assay [8], in [9], in [10] and in assay [11] was inactive.

Consider `COc1ccc(-c2cc(=O)c3ccccc3o2)cc1O`, for which the EC50 entry on Neuromedin-U receptor 2 (hek293) is recorded as “Not Active”. Moreover, the result in [1], in assay [2], in assay [3], in assay [4], in [5] and in assay [6] was inactive. Further, the outcome in assay [7], in assay [8], in [9], in assay [10] and in assay [11] was inactive.

Consider `COc1ccc(C2C=Cc3ccccc3O2)cc1` (racemic), for which the concentration giving a half-maximal response (EC50) entry at Neuromedin-U receptor 2 (hek293) is “Not Active”. For the same compound, the outcome in assay [1], in assay [2], in assay [3], in [4], in assay [5] and in assay [6] was inactive. The outcome in assay [7], in [8], in assay [9], in [10] and in assay [11] was inactive.

Regarding `O=c1c(O)c(-c2c(F)ccc(F)c2Cl)oc2ccccc12`, the EC50 result at Neuromedin-U receptor 2 (hek293) is reported as “Not Active”. Further, the outcome in assay [1], in assay [2], in [3], in assay [4], in assay [5] and in assay [6] was inactive. The result in assay [7], in assay [8], in assay [9], in [10] and in assay [11] was inactive.

Take `CN(C)c1ccc(C2C=Cc3ccccc3O2)cc1` (racemic): at Neuromedin-U receptor 2 (hek293), the concentration giving a half-maximal response (EC50) entry was “Not Active”. The result in [1], in [2], in [3], in [4], in assay [5] and in assay [6] was inactive. For the same compound, the result in [7], in assay [8], in [9], in [10] and in assay [11] was inactive.

As to `COc1ccc(F)c(-c2oc3ccccc3c(=O)c2O)c1`, on Neuromedin-U receptor 2 (read-out: EC50), the half-maximal effective concentration (EC50) turned out to be 253 µM. Further, the outcome in assay [1], in [2], in assay [3], in assay [4], in [5] and in assay [6] was inactive. Also, the outcome in [7], in assay [8], in assay [9], in assay [10] and in assay [11] was inactive.
